Published values of several laboratories.
Each line is one published result; the experiments were not run side by side.
ABL1 Y253F: Tyrosine-protein kinase ABL1 (ABL1, Homo sapiens, UniProt P00519, Y253F)
ABL1: Tyrosine-protein kinase ABL1 (ABL1, Homo sapiens, UniProt P00519)
ABL1 F317I: Tyrosine-protein kinase ABL1 (ABL1, Homo sapiens, UniProt P00519, F317I)
ABL1 phosphorylated: Tyrosine-protein kinase ABL1, phosphorylated (ABL1, Homo sapiens, UniProt P00519)

`COc1ccc2oc(-c3ccc4nc(N)oc4c3)c/c(=N\c3ccccc3NC(=O)CCN)c2c1` has a remaining signal of 95% (ABL1 Y253F; cell-free assay; 1 µM).
For `C[C@H]1CC[C@H](n2c3cnccc3c3cnc(Nc4ccc5c(n4)CCN(C(=O)CO)C5)nc32)CC1`, the remaining signal was 100% (ABL1 Y253F; cell-free assay; 1 µM).
The inhibition of `Cc1nc(Nc2ncc(C(=O)Nc3c(C)cccc3Cl)s2)cc(N2CCC(O)CC2)n1` is reported as 83% (ABL1; enzyme activity, inhibitor; 1 nM).
With `CN1CCN(C(=O)c2ccc(NC(=O)Nc3ccc(N(C)c4ccnc(Nc5ccc(CS(C)(=O)=O)cc5)n4)cc3)cc2)CC1` the remaining binding was 9% (Tyrosine-protein kinase ABL1, non-phosphorylated (ABL1, Homo sapiens, UniProt P00519); binding, competition with immobilised ligand; 1 µM).
`CC#CC(=O)N1CCC[C@H]1c1nc(-c2ccc(C(=O)Nc3ccccn3)cc2)c2c(N)nccn12` gave an inhibition of 19% (Tyrosine-protein kinase ABL1, non-phosphorylated (ABL1, Homo sapiens, UniProt P00519, T315I); enzyme activity, inhibitor; 1 µM).
`[2H]c1cc(C)c(NC(=O)c2cnc(Nc3cc(N4CCCCC4)nc(C)n3)s2)c(Cl)c1` has an inhibition of > 90% (ABL1; enzyme activity, inhibitor; 10 nM).
`C=CC(=O)N1CCC([C@@H]2CCNc3c(C(N)=O)c(-c4ccc(Oc5ccccc5)cc4)nn32)CC1` gave an inhibition of 32% (Tyrosine-protein kinase ABL1, phosphorylated (ABL1, Homo sapiens, UniProt P00519, Q252H); enzyme activity, inhibitor; 1 µM).
The remaining binding of `COc1ccc2[nH]c3c4[nH]c5ccc(OC)cc5c4c4c(c3c2c1)C(=O)NC4=O` is reported as 87% (ABL1 F317I; binding; 1 µM).
For `CO[C@@H]1[C@H](N(C)C(=O)c2ccccc2)C[C@H]2O[C@]1(C)n1c3ccccc3c3c4c(c5c6ccccc6n2c5c31)C(=O)NC4`, the inhibition was 31% (ABL1 phosphorylated; enzyme activity, inhibitor; 1 µM).
`Cc1ccc(NC(=O)c2ccnc(C(F)(F)F)c2)cc1-c1cc(OCCO)nc(N2CCOCC2)c1` has a remaining binding of 85% (ABL1 F317I; binding; 1 µM).
`C1=C/COCc2cc(ccc2OCCN2CCCC2)Nc2nccc(n2)-c2cccc(c2)COC/1` has a remaining binding of 15% (Tyrosine-protein kinase ABL1 (ABL1, Homo sapiens, UniProt P00519, Q252H); binding; 0.1 µM).
The inhibition of `Cc1nc(Nc2ncc(C(=O)Nc3c(C)cccc3Cl)s2)cc(N2CC[C@@H](N)C2)n1` is reported as 93% (ABL1; enzyme activity, inhibitor; 1 nM).
`CCCCC(=O)Nc1ccc(-c2ccc3ncn(CCC)c(=O)c3c2)cn1` has a remaining binding of 93% (ABL1 phosphorylated; binding, competition with immobilised ligand; 0.5 µM).
`[2H]c1cc(C)c(NC(=O)c2cnc(Nc3cc(N4CC[C@H](O)C4)nc(C)n3)s2)c(Cl)c1` has an inhibition of 86% (ABL1; enzyme activity, inhibitor; 1 nM).
`N#Cc1ccc(NC(=O)Nc2ccccc2)cc1` gave a remaining binding of 96% (ABL1 phosphorylated; cell-free assay, competition with immobilised ligand; 25 µM).
